Source: ChEMBL document CHEMBL2062453, “Lead optimization through VLAK protocol: new annelated pyrrolo-pyrimidine derivatives as antitumor agents” (2012)

Assays:
Assay type in all cases: functional
[1] = system: UO-31; assay: Cytotoxicity against human UO31 cells assessed as cell growth at 10 uM after 48 hrs by SRB assay relative to control; details: UO-31, 48 h, read-out: Activity
How it was run: (§1)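 NCI single-dose primary screen across about 60 human tumour lines. Each line was inoculated and preincubated on microtiter plates, then exposed to one concentration of agent for 48 h. Growth is reported as percent growth (G%) of treated cells versus untreated control cells.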

[2] = system: NCI-H226; assay: Cytotoxicity against human NCI-H226 cells assessed as cell growth at 10 uM after 48 hrs by SRB assay relative to control; details: NCI-H226, 48 h, read-out: Activity
[3] = system: A498; assay: Cytotoxicity against human A498 cells assessed as cell growth at 10 uM after 48 hrs by SRB assay relative to control; details: A498, 48 h, read-out: Activity
How it was run: (§2)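 NCI primary screen of about 60 human tumour lines. Cells inoculated and preincubated, then a single test concentration added and cultures incubated 48 h. Result given as percent growth (G%) of treated versus untreated control cells.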

[4] = system: HCC 2998; assay: Cytotoxicity against human HCC2998 cells assessed as cell growth at 10 uM after 48 hrs by SRB assay relative to control; details: HCC 2998, 48 h, read-out: Activity; how it was run: as §2
[5] = system: NCI/ADR-RES; assay: Cytotoxicity against human NCI/ADR-RES cells assessed as cell growth at 10 uM after 48 hrs by SRB assay relative to control; details: read-out: Activity
[6] = system: SR; assay: Cytotoxicity against human SR cells assessed as cell growth at 10 uM after 48 hrs by SRB assay relative to control; details: read-out: Activity; how it was run: as §1
[7] = system: SF-539; assay: Cytotoxicity against human SF539 cells assessed as cell growth at 10 uM after 48 hrs by SRB assay relative to control; details: SF-539, 48 h, read-out: Activity
[8] = system: HOP-92; assay: Cytotoxicity against human HOP92 cells assessed as cell growth at 10 uM after 48 hrs by SRB assay relative to control; details: HOP-92, 48 h, read-out: Activity; how it was run: as §2
[9] = system: RPMI-8226; assay: Cytotoxicity against human RPMI8226 cells assessed as cell growth at 10 uM after 48 hrs by SRB assay relative to control; details: RPMI-8226, 48 h, read-out: Activity
[10] = system: NCI-H522; assay: Cytotoxicity against human NCI-H522 cells assessed as cell growth at 10 uM after 48 hrs by SRB assay relative to control; details: NCI-H522, 48 h, read-out: Activity
[11] = system: 786-0; assay: Cytotoxicity against human 786-0 cells assessed as cell growth at 10 uM after 48 hrs by SRB assay relative to control; details: 786-0, 48 h, read-out: Activity; how it was run: as §2
[12] = system: RXF 393; assay: Cytotoxicity against human RXF393 cells assessed as cell growth at 10 uM after 48 hrs by SRB assay relative to control; details: RXF 393, 48 h, read-out: Activity
[13] = system: NCI-H23; assay: Cytotoxicity against human NCI-H23 cells assessed as cell growth at 10 uM after 48 hrs by SRB assay relative to control; details: NCI-H23, 48 h, read-out: Activity
[14] = system: HT-29; assay: Cytotoxicity against human HT-29 cells assessed as cell growth at 10 uM after 48 hrs by SRB assay relative to control; details: HT-29, 48 h, read-out: Activity; how it was run: as §2
[15] = system: SK-MEL-28; assay: Cytotoxicity against human SK-MEL-28 cells assessed as cell growth at 10 uM after 48 hrs by SRB assay relative to control; details: SK-MEL-28, 48 h, read-out: Activity
[16] = system: K562; assay: Cytotoxicity against human K562 cells assessed as cell growth at 10 uM after 48 hrs by SRB assay relative to control; details: K562, 48 h, read-out: Activity; how it was run: as §2
[17] = system: OVCAR-4; assay: Cytotoxicity against human OVCAR4 cells assessed as cell growth at 10 uM after 48 hrs by SRB assay relative to control; details: OVCAR-4, 48 h, read-out: Activity
[18] = system: TK-10; assay: Cytotoxicity against human TK10 cells assessed as cell growth at 10 uM after 48 hrs by SRB assay relative to control; details: TK-10, 48 h, read-out: Activity; how it was run: as §1
[19] = system: HOP-62; assay: Cytotoxicity against human HOP62 cells assessed as cell growth at 10 uM after 48 hrs by SRB assay relative to control; details: HOP-62, 48 h, read-out: Activity; how it was run: as §2
[20] = system: HCT-15; assay: Cytotoxicity against human HCT15 cells assessed as cell growth at 10 uM after 48 hrs by SRB assay relative to control; details: HCT-15, 48 h, read-out: Activity; how it was run: as §2
[21] = system: SK-OV-3; assay: Cytotoxicity against human SKOV3 cells assessed as cell growth at 10 uM after 48 hrs by SRB assay relative to control; details: SK-OV-3, 48 h, read-out: Activity
[22] = system: SF-268; assay: Cytotoxicity against human SF268 cells assessed as cell growth at 10 uM after 48 hrs by SRB assay relative to control; details: SF-268, 48 h, read-out: Activity
[23] = system: COLO 205; assay: Cytotoxicity against human COLO205 cells assessed as cell growth at 10 uM after 48 hrs by SRB assay relative to control; details: COLO 205, 48 h, read-out: Activity; how it was run: as §2
[24] = system: Malme-3M; assay: Cytotoxicity against human MALME-3M cells assessed as cell growth at 10 uM after 48 hrs by SRB assay relative to control; details: read-out: Activity; how it was run: as §2
[25] = system: PC-3; assay: Cytotoxicity against human PC3 cells assessed as cell growth at 10 uM after 48 hrs by SRB assay relative to control; details: PC-3, 48 h, read-out: Activity
[26] = system: OVCAR-3; assay: Cytotoxicity against human OVCAR3 cells assessed as cell growth at 10 uM after 48 hrs by SRB assay relative to control; details: OVCAR-3, 48 h, read-out: Activity
[27] = system: IGROV-1; assay: Cytotoxicity against human IGROV1 cells assessed as cell growth at 10 uM after 48 hrs by SRB assay relative to control; details: IGROV-1, 48 h, read-out: Activity; how it was run: as §2

SMILES | growth at 10 µM [1] | growth at 10 µM [2] | growth at 10 µM [3] | growth at 10 µM [4] | growth at 10 µM [5] | growth at 10 µM [7] | growth at 10 µM [9] | growth at 10 µM [10] | growth at 10 µM [11] | growth at 10 µM [12] | growth at 10 µM [13] | growth at 10 µM [14] | growth at 10 µM [15] | growth at 10 µM [16] | growth at 10 µM [17] | growth at 10 µM [18] | growth at 10 µM [19] | growth at 10 µM [20] | growth at 10 µM [21] | growth at 10 µM [22] | also measured
CCOC(=O)CCCn1c(C)c(C)c2c1N=C(SC)N1CC(=O)N=C21 | 81% | 113% | 115% | 129% | 112% | 95% | 95% | 97% | 113% | 121% | 117% | 109% | 114% | 94% | 100% | 135% | 112% | 108% | 127% | 132% | growth at 10 µM [6]: 119%; growth at 10 µM [8]: 89%; growth at 10 µM [23]: 132%; growth at 10 µM [24]: 119%; growth at 10 µM [25]: 103%; growth at 10 µM [26]: 162%; growth at 10 µM [27]: 98%
CSC1=Nc2c(c(C)c(C)n2CCCC(=O)O)C2=NC(=O)CN12 | 88% | 110% | 86% | 118% | 114% | 86% | 110% | 94% | 109% | 122% | 109% | 108% | 110% | 93% | 104% | 121% | 98% | 114% | 113% | 114% | growth at 10 µM [6]: 122%; growth at 10 µM [8]: 92%; growth at 10 µM [23]: 137%; growth at 10 µM [24]: 115%; growth at 10 µM [25]: 98%; growth at 10 µM [26]: 113%; growth at 10 µM [27]: 101%
CCOC(=O)CCCn1c2c(c(C)c1-c1ccccc1)C1=NC(=O)CN1C(SC)=N2 | 85% | 110% | 118% | 127% | 95% | 84% | 81% | 92% | 100% | 108% | 110% | 103% | 100% | 90% | 94% | 123% | 111% | 114% | 123% | 105% | growth at 10 µM [6]: 94%; growth at 10 µM [8]: 80%; growth at 10 µM [23]: 129%; growth at 10 µM [24]: 116%; growth at 10 µM [25]: 93%; growth at 10 µM [26]: 110%; growth at 10 µM [27]: 105%
CSC1=Nc2c(c(C)c(-c3ccccc3)n2CCCC(=O)O)C2=NC(=O)CN12 | 82% | 107% | 109% | 106% | 98% | 92% | 88% | 84% | 102% | 96% | 105% | 97% | 84% | 99% | 92% | 135% | 88% | 95% | 114% | 96% | growth at 10 µM [8]: 95%; growth at 10 µM [23]: 153%; growth at 10 µM [24]: 133%; growth at 10 µM [25]: 94%; growth at 10 µM [26]: 109%; growth at 10 µM [27]: 88%
CSC1=Nc2c(c(C)c(-c3ccccc3)n2CCCN2CCN(C)CC2)C2=NC(=O)CN12 | 78% | 76% | 93% | 100% | 98% | 86% | 66% | 85% | 98% | 106% | 94% | 98% | 103% | 93% | 89% | 127% | 89% | 102% | 96% | 88% | growth at 10 µM [6]: 70%; growth at 10 µM [23]: 91%; growth at 10 µM [24]: 125%; growth at 10 µM [26]: 96%; growth at 10 µM [27]: 92%
